GPR7 antag: blocks human GPR7 receptor signaling; GPR7-expressing cells, fluorescence antagonist assay; 290,000 compounds, 1.1% hits; inhibition, % at 4.4 µM; AID 1861; in the data active means inhibition above about 16%, passing the limit was not always enough;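 further: cells stimulated with the agonist NPW; 0% = agonist with vehicle and 100% = vehicle without agonist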
Target sequence (P48145 whole entry, looked up): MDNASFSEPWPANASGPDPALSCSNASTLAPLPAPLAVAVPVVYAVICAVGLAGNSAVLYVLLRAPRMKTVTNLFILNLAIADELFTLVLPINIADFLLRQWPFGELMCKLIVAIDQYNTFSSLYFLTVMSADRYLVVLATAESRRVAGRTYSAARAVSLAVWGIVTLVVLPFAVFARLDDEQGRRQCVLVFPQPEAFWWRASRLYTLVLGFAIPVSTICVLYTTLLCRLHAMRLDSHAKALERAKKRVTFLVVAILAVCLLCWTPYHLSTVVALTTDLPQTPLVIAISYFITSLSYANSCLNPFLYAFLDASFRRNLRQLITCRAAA
TAAR1 agonist: human TAAR1 agonism. Q96RJ0. CHO RD-HGA16 TAAR1, Fluo-8 calcium fluorescence; vehicle wells 0%, saturating PEA agonist 100%. 360,000 compounds, 0.99% hits. activation, % at 3 µM;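 active means activation above the mean activation of all test compounds in the run plus 3 SD, cut at about 38% in these data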
Target sequence (Q96RJ0 whole entry, looked up): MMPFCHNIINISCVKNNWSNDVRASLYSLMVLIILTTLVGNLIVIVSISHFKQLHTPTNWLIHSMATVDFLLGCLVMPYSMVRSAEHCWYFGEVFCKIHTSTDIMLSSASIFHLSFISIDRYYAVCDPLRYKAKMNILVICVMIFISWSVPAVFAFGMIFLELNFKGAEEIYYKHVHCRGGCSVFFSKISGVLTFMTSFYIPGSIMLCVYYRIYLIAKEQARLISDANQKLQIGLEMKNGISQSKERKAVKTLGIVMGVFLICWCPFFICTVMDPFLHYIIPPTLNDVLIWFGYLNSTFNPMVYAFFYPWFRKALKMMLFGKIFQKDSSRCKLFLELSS
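Test system: RD-HGA16 (CHO) cells co-expressing Gα16 and hTAAR1; dosing: one-point dosing at 3 µM (nominal); timing: 17-24 h seeding, 75 min 37 °C dye, 30 min RT; signal: kinetic Fluo-8 calcium fluorescence; read-out basis: % activation relative to PEA EC100 response; controls: DMSO and PEA EC100; replicates: n 1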
CHO parental Ca: counter-screen for OX1R antagonists: effect in parental CHO cells. 330,000 compounds, 0.63% hits. AID 463079. inhibition, % at 5.6 µM. parental CHO-K1, ATP-induced calcium, Fluo-8 fluorescence;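 active means inhibition above that plate's mean sample inhibition plus 3 SD, cut at about 26% in these data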;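 further: 0% = ATP-challenged DMSO wells and 100% = DMSO wells without ATP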
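Measured by: calcium-sensitive Fluo-8 fluorescence / Test system: CHO parental line / Controls: ATP-challenged DMSO wells low, unchallenged DMSO wells high / Measure: % inhibition / Compound: single nominal dose of 5.6 µM per compound / Replicates: single well per compound, no replicates / Reagent: ATP as calcium-mobilizing challenge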
TAAR1 antagonist: human TAAR1 antagonism | Q96RJ0 | CHO RD-HGA16 TAAR1, Fluo-8 calcium fluorescence, antagonist | inhibition, % at 3 µM | 360,000 compounds, 1.5% hits;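 active means inhibition above a per-plate cutoff, the mean inhibition of test compounds on that plate plus 3 SD, cut at about 49% in these data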;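 further: 0% = DMSO plus EC80 beta-PEA response and 100% = DMSO alone without agonist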
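Test system: CHO RD-HGA16 cells bearing hTAAR1 | Reagent: β-PEA, EC80 | Compound dosing: 3 µM, single point | Schedule: Dye loading 75 min at 37 °C, then 30 min room temperature | Signal: Calcium fluorescence with Fluo-8 | Evaluation: Percent inhibition of PEA-evoked calcium signal, max/basal emission ratio | Control set: DMSO-only wells and EC80 β-PEA-stimulated wells | Repeats: Singlicate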
OX1R antag-1: blocks the human orexin 1 receptor. O43613. CHO/OX1R cells, Fluo-8 calcium fluorescence, orexin A. inhibition, % at 5 µM. 330,000 compounds, 0.43% hits;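 active means inhibition above its plate's threshold, mean inhibition of all tested compounds on the plate plus 3 SD, cut at about 37% in these data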;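 further: 0% = orexin A challenge wells and 100% = SB-334867-A antagonist wells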
OX1R antag-2: blocks the human orexin 1 receptor. O43613. OX1R-expressing cells, FRET antagonist read-out. inhibition, % at 6.6 µM. 330,000 compounds, 1.8% hits; in the data active means inhibition mostly above about 38%, no sharp cut-off; inactive means mostly below about 40%;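 further: 0% = agonist challenge alone and 100% = reference antagonist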
An asterisk follows results filed as active; / = no result given. The list is not random: actives were taken first. Their share in the collection is about 4.5%.

SMILES	GPR7 antag	TAAR1 agonist	CHO parental Ca	TAAR1 antagonist	OX1R antag-1	OX1R antag-2
C/C(Cc1ccccc1)=N\NC(=O)CNC(=O)c1ccccc1Br	-1	2	-9	6	-2	4
COC(=O)CNC(=O)COC(=O)Cc1ccc(Cl)cc1	4	3	5	13	-12	3
Cc1noc(C)c1C(=O)OCC(=O)NCCc1ccc(Cl)cc1	20*	0	-11	4	-16	7
CCCN1C(=O)/C(=C\C=C2/Sc3ccccc3N2CCO)SC1=S	-3	9	-22	3	10	31
O=C(NCCNC(=O)c1ccc(-c2cc(Cl)ccc2Cl)o1)c1cnccn1	/	43*	/	45	/	/
O=C(NCC(c1ccco1)N1CCCCC1)c1ccc2c(c1)S(=O)(=O)c1ccccc1C2=O (centres undefined)	5	1	-28	-3	-44	63*
Cc1ccc(NC(=S)N/N=C/c2ccc(Cl)c([N+](=O)[O-])c2)cc1	-5	-3	-9	4	3	-4
CCN(CC(=O)Nc1c(F)cccc1F)C(=O)C(C)SCc1nc2sc(C)c(C)c2c(=O)[nH]1 (centres undefined)	-17	3	-14	-7	-15	67*
CCN(CC)S(=O)(=O)c1ccc2c(c1)nc(SCc1nc3ccsc3c(=O)[nH]1)n2CC	-10	11	-20	0	-34	7
CC1(Cc2ccccc2Cl)C(=O)Nc2cc(-c3ccccc3Cl)ccc21 (centres undefined)	/	2	/	51*	/	/
O=C(NCCNc1ccc([N+](=O)[O-])cc1C(F)(F)F)c1ccccc1F	-1	3	42*	16	27	42
CC(=O)N(CCc1ccccc1)Cc1cc2ccc(C)c(C)c2[nH]c1=O	21	41*	-16	11	-25	9
O=C(COc1ccccc1)Nc1nc2cc3c(cc2s1)OCO3	-20	-1	31*	-1	0	18
CC(=O)c1cccc(NC(=O)C2CCCN2S(=O)(=O)c2cccc3cccnc23)c1 (centres undefined)	-10	5	3	-20	14	67*
COc1ccc([C@@H]2CC=C(C(=O)O)[C@H](c3ccc(F)cc3)N2S(=O)(=O)c2ccc(Cl)cc2)cc1	/	5	-12	6	-24	34
CCCCCOc1ccc(/C(C)=N/NC2=NCCN2)cc1	-4	18	-5	-11	-10	11
COc1cccc(C(=O)NNc2c3ccccc3nc3ccccc23)c1	-10	9	-7	43	-2	42*
COc1ccc(S(=O)(=O)N2CCOC2CNC(=O)C(=O)NCCc2c[nH]c3ccccc23)cc1 (centres undefined)	-8	17	5	35	-2	14
FC(F)Sc1ccc(NC(=S)NC2CCCCC2)cc1	-2	11	11	14	24	42*
NNC(=O)c1sccc1OCc1ccc(Cl)cc1Cl	20*	9	-29	13	-44	14
CCOC(=O)N1CCc2c(sc(N)c2C#N)C1	5	1	-4	-21	-5	0
Cc1ccc(NC(=O)CSc2ccc(C(N)=O)cc2[N+](=O)[O-])cc1C	-8	1	33*	2	-29	11
COc1ccc(S(=O)(=O)n2ccc(-c3ccc(OCCN(C)c4ccccn4)cc3)n2)cc1	21*	8	12	18	0	20
CCCCN(C)CCNC(=O)C1CCN(S(=O)(=O)c2cccc3nsnc23)CC1	-9	0	-12	-13	-3	49*
COC(=O)C1=C(O)/C(=C\c2cc(C)n(-c3ccc(F)cc3)c2C)N=C1C	-8	6	5	-5	-2	28
SMILES	GPR7 antag	TAAR1 agonist	CHO parental Ca	TAAR1 antagonist	OX1R antag-1	OX1R antag-2
NS(=O)(=O)c1ccc(NC(=S)Nc2ccc(S(=O)(=O)N3CCCC3)cc2)cc1	-4	3	2	21	-7	11
CN(CC(=O)Nc1ccc(F)cc1[N+](=O)[O-])C1CCS(=O)(=O)C1 (centres undefined)	/	10	-2	-7	16	34*
CCOC(=O)N1CCC(N2C(=O)c3ccccc3C2Nc2c(C)cccc2C)CC1 (centres undefined)	16*	-1	-6	1	-38	4
C[C@H](NC(=O)c1ccccc1)C(=O)OCC(=O)Nc1ccc2c(c1)OCO2	/	1	-13	49*	9	8
CCCN1C(=O)c2cc(C(=O)Nc3cccc(C(C)=O)c3)ccc2C1Nc1cccc(C(C)=O)c1 (centres undefined)	0	14	1	74*	-26	9
O=C(CNC(=O)c1ccc(S(=O)(=O)N2CCCC2)cc1)N/N=C/c1ccc(F)cc1	0	29	8	6	-18	30
COc1ccccc1-n1nnnc1SCC(=O)Nc1ccc(C)c(N)c1	5	1	4	0	-2	4
COC(=O)C1=C(C)N(Cc2ccc(C(F)(F)F)cc2)C(=NCc2ccccc2)NC1c1cccc(C(F)(F)F)c1 (centres undefined)	/	18	/	29	/	/
CCCCNc1c(-c2ccc(OC)c(SC3CCCCC3)c2)nc2ccc(C)cn12	/	26	98*	85*	90*	32*
O=C(OCc1cc(=O)n2c(n1)sc1ccccc12)c1ccc(O)cc1	-11	5	-15	5	-22	53*
CCOC(=O)/C(C#N)=C/Nc1ccccc1OC(F)(F)F	-21	0	45*	-33	-37	11
O=C(NCC(c1ccco1)N1CCc2ccccc2C1)c1cccc(Br)c1 (centres undefined)	/	38*	-26	-1	-31	33
CCOc1cc(/C=C/C(=O)N(CC)CC(=O)NCc2cccs2)cc(Cl)c1OC	/	1	-21	5	-35	21
CCOC(=O)CCc1nc2ccccc2[nH]1	-7	0	-4	-5	3	-1
O=S(=O)(Nc1c(O)ccc2ccccc12)c1ccc(F)cc1	/	2	-39	5	-7	41
CCCCN1C[C@H](COC(=O)CCC)Oc2cccc(F)c2S1(=O)=O	/	0	/	10	/	/
O=C(CC1C(=O)NCCN1Cc1cccc(Oc2ccccc2)c1)NCCCn1cccn1 (centres undefined)	-5	7	-1	1	3	10
COCCCNC(=O)CSc1nc2ccccc2c(=O)n1CCc1ccc(S(N)(=O)=O)cc1	-2	10	-12	57*	-21	42
Cc1ccc([C@H]2C(C(=O)O)=CC[C@@H](c3ccc4c(c3)OCO4)N2S(=O)(=O)c2ccc(C)cc2)cc1	/	1	-21	14	-6	33
CCOc1ccc(-c2c[n+]3c(n2-c2ccccc2)CCCCC3)cc1	25*	3	3	2	-19	12
COc1ccc2oc(=O)c(C(=O)NCC3CCCO3)cc2c1 (centres undefined)	4	2	-10	13	-10	61*
